# TRPC4 agonist – activators of mouse TRPC4 channel, primary screen, Fluo4 calcium, HEK293 TRPC4beta/mu-opioid cells; Short transient receptor potential channel 4 (Mus musculus), Q9QUQ5; Fluo4 calcium fluorescence; hits give high values; B-score at 10 µM; 0.49% of 310,000 active; AID 2237, 2010;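 active means B-score above 5 SD of library B-scores, and initial fluorescence ratio not above library mean plus 5 SD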;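 further: positive B-score marks a calcium rise read as TRPC4 activation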
#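 Assay system: HEK293 stable line with TRPC4beta plus mu-opioid receptor; schedule: 45 min room-temperature Fluo4 loading, 110 s read; technique: kinetic Fluo4 calcium fluorescence; evaluation: integrated baseline-normalised fluorescence ratio, converted to per-well B score; controls: buffer (low) and maximal DAMGO (high)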
# TRPC4 block – inhibitors of mouse TRPC4 channel, primary screen, Fluo4 calcium, HEK293 TRPC4beta/mu-opioid cells; Short transient receptor potential channel 4 (Mus musculus), Q9QUQ5; 0.39% of 300,000 active; AID 2247, 2010; B-score at 10 µM; DAMGO-evoked Fluo4 calcium flux; hits give low values;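 active means B-score over 3 SD under the library average, no early fluorescence shift, positive overall ratio signal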
#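 Test system – stable TRPC4beta/mu-opioid receptor HEK293 cells · Probe or stimulus – DAMGO, a submaximal dose followed by a maximal one · Dosing – one concentration per compound · Signal – Fluo4 calcium fluorescence by kinetic imaging, 5 s 1 Hz baseline · Evaluation – per-well B score of integrated baseline-normalized Fluo4 ratio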
# Kir21 block – inhibitors of mouse Kir2.1 inward-rectifier potassium channel. Inward rectifier potassium channel 2 (Mus musculus), P35561. HEK293-Kir2.1, FluxOR thallium flux fluorescence; hits give low values. B-score at 10 µM. 0.85% of 310,000 active;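 active means fluorescence ratio B-score at or below minus 3 SD of library scores, with starting-brightness B-score within 2 SD, cut at about -4.2 in these data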;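 further: channel flux triggered by added potassium and thallium sulfate stimulus; B-score of peak minus minimum fluorescence over baseline after thallium stimulus; more negative B-score means stronger Kir2.1 block with less thallium influx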
# TRPC6 activator – mouse TRPC6 channel activators, primary screen, cell-based, HEK293, membrane potential dye | HEK293-TRPC6 membrane potential dye fluorescence; hits give high values | B-score at 10 µM | 0.13% of 310,000 active | AID 2550, 2010;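 active means B-score of the integrated fluorescence ratio above library mean plus 3 SD, and starting fluorescence ratio within library mean plus 5 SD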;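 further: higher score means more depolarization so channel activation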
# Target sequence (Q61143 whole entry, looked up): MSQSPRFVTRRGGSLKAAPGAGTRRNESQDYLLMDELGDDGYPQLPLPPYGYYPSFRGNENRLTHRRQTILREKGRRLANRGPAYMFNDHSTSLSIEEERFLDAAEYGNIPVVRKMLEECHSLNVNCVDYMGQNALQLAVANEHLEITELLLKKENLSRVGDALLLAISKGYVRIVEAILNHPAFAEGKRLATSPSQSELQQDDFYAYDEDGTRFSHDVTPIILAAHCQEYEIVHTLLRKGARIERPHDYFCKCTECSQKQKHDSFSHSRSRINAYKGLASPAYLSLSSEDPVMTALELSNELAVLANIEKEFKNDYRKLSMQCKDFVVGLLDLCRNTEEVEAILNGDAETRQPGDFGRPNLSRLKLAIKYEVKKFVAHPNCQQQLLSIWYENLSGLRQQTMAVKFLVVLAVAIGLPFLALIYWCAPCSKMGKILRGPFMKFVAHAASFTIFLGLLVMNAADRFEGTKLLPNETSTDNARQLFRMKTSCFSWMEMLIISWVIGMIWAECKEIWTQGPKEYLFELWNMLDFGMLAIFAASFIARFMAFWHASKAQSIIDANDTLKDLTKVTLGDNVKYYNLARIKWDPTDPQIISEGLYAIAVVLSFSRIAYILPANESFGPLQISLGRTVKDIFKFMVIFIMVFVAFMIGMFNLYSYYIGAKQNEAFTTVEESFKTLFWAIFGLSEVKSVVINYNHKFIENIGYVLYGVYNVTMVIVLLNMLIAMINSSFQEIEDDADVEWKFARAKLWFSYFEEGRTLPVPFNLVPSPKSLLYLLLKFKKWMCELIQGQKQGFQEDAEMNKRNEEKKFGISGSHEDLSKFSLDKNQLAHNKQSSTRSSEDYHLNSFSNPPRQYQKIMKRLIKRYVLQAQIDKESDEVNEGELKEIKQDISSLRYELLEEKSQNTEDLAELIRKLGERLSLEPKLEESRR
# TRPC4 potent – positive allosteric modulators of TRPC4, primary screen, cell-based, mouse TRPC4beta, HEK293 mu-opioid, Fluo-4 calcium; Short transient receptor potential channel 4 (Mus musculus), Q9QUQ5; B-score at 10 µM; 0.42% of 310,000 active; DAMGO EC20, Fluo-4 Ca2+ flux; hits give high values; AID 2227, 2009;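 active means B-score of calcium response area above 5 SD of library B-scores, with initial fluorescence ratio within 5 SD of library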
# TRPC6 inh – mouse TRPC6 channel inhibitors, primary screen, cell-based, HEK293, membrane potential dye | 1.1% of 310,000 active | AID 2553, 2010 | Short transient receptor potential channel 6 (Mus musculus), Q61143 | ACh-evoked depolarization; hits give low values | B-score at 10 µM;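 active means B-score under library mean minus 3 SD, initial fluorescence not abnormally high, positive integrated signal ratio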;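 further: B-score derived from integrated fluorescence ratio over the kinetic read; more negative B-score means stronger inhibition of depolarization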
# Hits are given with their value; . = inactive. The list is not random: actives were taken first. Their share in the collection is about 2.9%.
SMILES,TRPC4 agonist,TRPC4 block,Kir21 block,TRPC6 activator,TRPC4 potent,TRPC6 inh
O=C(N/N=C/c1ccccn1)c1ccc([N+](=O)[O-])cc1Cl,.,.,.,.,.,.
CN1CCN(c2ccc(NC(=O)c3ccc(-c4ccc(Br)cc4)o3)cc2)CC1,48,-7,.,.,.,.
O=C(CCN1CCN2CCCC2C1)N1c2ccccc2Sc2ccc(Cl)cc21 (stereo not drawn),.,.,.,.,.,.
O=C(O)c1ccc(S(=O)(=O)N2CCC(NC(=O)C3CCCCC3)CC2)cc1,.,.,.,.,.,.
CN(CCc1ccccn1)C(=O)CC1C(=O)NCCN1Cc1ccc(-c2ccccc2)cc1 (stereo not drawn),160,.,.,.,.,.
Cc1cccc(C(=O)OCN2C(=O)c3ccccc3C2=O)c1[N+](=O)[O-],.,.,.,.,.,.
O=C(CSc1nc(=O)n2ccccc2n1)NCc1ccccc1,.,.,.,.,.,.
CSc1cccc(NC(=S)NCCCN2CCN(c3ccc(F)cc3)CC2)c1,.,.,-5.8,.,.,.
CC1CC(C)CN(CCCNC(=O)C2CCCN(c3ncnc4c3nc3n4CCCCC3)C2)C1 (stereo not drawn),.,.,.,.,18,.
C=CCn1c(CSCc2ccc(Cl)cc2)nnc1SCC(=O)NCc1ccccc1,.,.,-4.8,.,.,.
CC(C)CN(C(=O)COC(=O)CCC(=O)c1ccc(Cl)cc1)c1c(N)n(Cc2ccccc2)c(=O)[nH]c1=O,.,.,.,.,114,.
Cn1cnnc1SCC(=O)NC1CCCN(Cc2ccc(Cl)cc2)C1 (stereo not drawn),46,.,.,.,.,.
O=c1c2c(-c3ccccc3)csc2ncn1/N=C/c1ccc(O)c([N+](=O)[O-])c1,.,.,.,.,.,.
CC(C)(C)OC(=O)COc1ccc(/C=N/NC(=O)CN2CCCCC2)cc1,.,.,.,.,.,.
COc1ccc(CN2CCCC(C(=O)N3CCc4ccccc4C3)C2)cc1OC (stereo not drawn),.,.,.,.,.,.
Cc1ccc(C(C2=C(O)CC(C)(C)CC2=O)C2C(=O)CC(C)(C)CC2=O)s1 (stereo not drawn),.,.,.,.,.,.
O=S(=O)(Nc1ccc(F)cc1)c1ccc(NS(=O)(=O)c2cccs2)cc1,.,.,.,.,11,.
NC(=O)N1c2ccccc2C=Cc2ccccc21,.,.,.,.,.,.
CCCCS(=O)(=O)N1CCCC(C(=O)NCC2CCCO2)C1 (stereo not drawn),85,.,.,.,.,.
COc1ccc(-c2cnc(N)n2CC2CCCO2)cc1 (stereo not drawn),.,.,.,.,.,.
CCCCNC(=O)/C(C#N)=C/c1ccc(F)cc1F,.,.,.,.,27,.
CN(C)C(=O)c1cc(Cl)ccc1Sc1cc(Cl)ccc1Cl,.,.,-5.4,.,.,.
NCCc1nnc(SCc2ccccc2)o1,.,.,.,.,16,.
Cc1ccc(C)c(CSc2nnc(CCN)o2)c1,81,.,.,.,.,.
CCCCN(CC)CCCNC(=O)Cn1nc(Cc2cccnc2)c2ccccc2c1=O,134,.,.,.,.,.
SMILES,TRPC4 agonist,TRPC4 block,Kir21 block,TRPC6 activator,TRPC4 potent,TRPC6 inh
CC(C)N(C)Cc1nnnn1CC(=O)N(C)Cc1ccc(F)cc1,.,.,.,.,.,.
O=C(Cc1ccccc1)NC(NC(=O)Cc1ccccc1)c1cccc([N+](=O)[O-])c1,.,.,.,.,.,.
CCC(C(=O)OCCOCCN(CC)CC)c1ccccc1 (stereo not drawn),.,.,.,.,.,.
CCOc1ccccc1CN1CCNC(=O)C1CC(=O)N(C)CCc1ccccn1 (stereo not drawn),153,.,.,.,.,.
Cc1cccc(OC(C)C(=O)N2CCCc3ccccc32)c1 (stereo not drawn),.,.,-5.2,.,.,.
COc1ccc(-n2cc(CN(C)C(C)c3ccncn3)c(-c3cccc(F)c3)n2)cc1 (stereo not drawn),.,-8,.,.,.,.
COc1ccc(CNS(=O)(=O)NCc2ccccc2)cc1,.,.,.,.,.,.
COC(=O)C1(C)NC(c2ccc(O)cc2)C2C(=O)N(c3ccccc3)C(=O)C21 (stereo not drawn),.,.,.,.,.,.
CN(CC(=O)Nc1cccc(F)c1)C(=O)c1ccccc1Cc1ccccc1,.,.,.,.,.,.
COc1ccc(CN(C)CC2CCCN(CCc3ccccc3C)C2)cc1O (stereo not drawn),.,.,-8.83,.,.,.
COC(=S)N/C(=N\S(=O)(=O)c1ccc(Cl)cc1)c1ccccc1,.,.,.,.,.,.
CCOc1ccc(NC(=O)COC(=O)C23CC4CC(CC(C4)C2)C3)c([N+](=O)[O-])c1,.,.,.,.,.,.
CNS(=O)(=O)c1cccc(C(=O)OCC(=O)c2c(N)n(C)c(=O)n(C)c2=O)c1,.,.,.,.,.,.
N[C@@H](Cc1ccccc1)C(=O)N1CCC(C(=O)N[C@@H](Cc2c[nH]c3ccccc23)C(=O)O)CC1,.,-6,.,.,.,.
COc1ccc(CC(=O)N(c2ccccc2)c2nc(C)cs2)cc1,.,.,-5.54,.,.,.
Cc1cc(C)c(OCCCCN(C)C)c(Br)c1,.,.,.,.,.,.
Cc1nn(C)cc1C(C(=O)NC1CCCCC1)N(C(=O)Cc1cccs1)c1ccc(C(C)C)cc1 (stereo not drawn),44,.,.,.,.,.
Cc1cc(CN2CCCC(C(=O)Nc3ccc(-c4nc5ccccc5[nH]4)cc3)C2)n[nH]1 (stereo not drawn),.,-5,.,.,.,.
CN(C)C(CNC(=O)NC1CCCCC1)c1cccnc1 (stereo not drawn),105,.,.,.,.,.
COC(=O)c1ccc(NC(=O)N(c2ccccc2)c2ccccc2)cc1,.,.,.,.,.,.
Cc1cc(C)c2c(=O)n(CC(=O)NC3CCCC3)sc2n1,.,.,.,.,.,.
CN(C)CCSc1nc(-c2ccccc2)nc2c1CCC2,.,.,.,.,.,.
CCCCNC(=O)COn1nnc2ccc(S(=O)(=O)N3CCOCC3)cc21,.,.,.,.,.,.

# Compound activity as filed in PubChem.
